Source: PubChem BioAssay
Shown are actives, neighbours in structure and some others; about 3.3% of the full set was active somewhere.
C2C12 statin – suppressors of statin myotoxicity in C2C12 myotubes, primary screen, cell-based, single point, plate reader | rescue of ATP level, % at 7.49 µM | AID 602340, 2012 | hit rate 0.78% among 330,000 | C2C12 myotubes + simvastatin, ATP luminescence, 48 h; scaled: DMSO 0, geranylgeraniol control 100;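 active = mean ATP rescue above about 67%, or every replicate alone reaching that limit, limit read from the data, passing the limit was not always enough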;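 note: myotubes were challenged with 10 µM simvastatin during compound exposure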
FGF22 binding – binders of human FGF22 protein, primary screen, FGF22 synaptogenesis inhibitor project, biophysical, thermal shift, single point; hit rate 1.5% among 340,000; AID 651658, 2012; Fibroblast growth factor 22 (Homo sapiens), Q9HCT0; activity (Tm shift, normalised), % at 9.99 µM; recombinant FGF22 thermal shift, SYPRO orange fluorescence; percent of sucrose octasulfate shift, DMSO zero;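 active = mean Tm shift, scaled 0 neutral to 100 positive control, at about 1.3% or above, every replicate too, limit read from the data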
Target sequence (Q9HCT0 whole entry, looked up): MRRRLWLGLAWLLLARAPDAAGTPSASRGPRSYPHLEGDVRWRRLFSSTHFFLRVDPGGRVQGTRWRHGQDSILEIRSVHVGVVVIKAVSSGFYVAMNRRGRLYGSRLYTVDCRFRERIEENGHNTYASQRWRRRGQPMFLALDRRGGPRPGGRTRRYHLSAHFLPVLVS
XiGFP reactiv – activators of inactive X chromosome reactivation, primary screen, imaging, XiGFP fibroblasts, GFP high-content imaging, set 2. XiGFP mouse fibroblasts, % GFP-positive cells imaging, 3 d; cells co-treated with 5-aza-dC sensitizer; scaled so ellipticine positive control = 100%. activation, % at 7.58 µM. hit rate 0.055% among 360,000. AID 743238, 2013;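 active = mean normalized replicate activation at least 10% and every replicate at or above 10%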;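 note: 0% = median of on-plate neutral control wells and 100% = ellipticine 6 µM median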
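Material: XiGFP fibroblasts, SV40-immortalized. Buffer or medium: DMEM plus 5-aza-dC sensitizer. Compound: single concentration per compound, delivered by pin transfer. Times: 3 days compound exposure. Controls: ellipticine 6 µM.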
PglD inh – C. jejuni PglD acetyltransferase inhibitors, primary screen, biochemical, DTNB colorimetric, single point; inhibition, % at 12.5 µM; purified PglD enzyme, DTNB colorimetric CoA detection; UDP-N-acetylbacillosamine N-acetyltransferase PglD (Campylobacter jejuni); hit rate 0.098% among 360,000; AID 602405, 2012; in the data active = inhibition above about 16%, passing the limit was not always enough
DENV2 CPE rescue – inhibitors of DENV2 cytopathic effect, primary screen, cell-based, plate reader, single concentration; DENV2-infected cells, cytopathic effect rescue; hit rate 1.7% among 350,000; CPE inhibition, % at 9.99 µM; AID 651640, 2012; in the data active = CPE inhibition above about 20%, passing the limit was not always enough; tested in BHK-21 cells;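 note: 0% = median of neutral control wells and 100% = median of positive control wells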
E-selectin induc – E-selectin induction in HUVECs, primary screen, imaging, HUVEC, immunofluorescence imaging, single point; P16581; normalized: neutral wells 0, TNF-alpha wells 100; activation, % at 7.58 µM; hit rate 0.37% among 260,000; AID 686992, 2013;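 active = mean E-selectin-positive cell signal at least 10% of the positive control, reached in at least 60% of replicates, without over 20% cell loss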
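Read-out: % PE-positive cells | Test system: HUVEC | Doses: One compound dose added by pin transfer | Buffer or medium: EGM-2 over gelatin coat | Signal: Immunofluorescence imaging | Benchmarks: TNF-alpha, DMSO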
* hit, by the source's call; / = no result given.

SMILES	C2C12 statin	FGF22 binding	XiGFP reactiv	PglD inh	DENV2 CPE rescue	E-selectin induc
CCCCc1c(-c2cccc(Br)c2)ncn1CCc1ccccc1OC	/	35*	0	/	1	0
C=CCn1c(SCC(=O)NC(N)=O)nnc1-c1cc2c(s1)CCC(CC)C2 (configuration not stated)	/	0	0	/	21*	/
CO[C@H]1CN(C)C(=O)c2ccc(NC(=O)c3cnccn3)cc2OC[C@@H](C)N(CC2CC2)C[C@H]1C	/	0	0	/	-5	0
CC(C)(CO)CN1CCC(n2nccc2NC(=O)C2CCCC2)CC1	/	0	0	1	1	/
C=CCOc1ccccc1OCC(O)CNC(C)C (configuration not stated)	6	0	0	-8	40*	0
COCC(=O)N1CC2(C1)CN(Cc1cc(F)ccc1F)[C@@H](CO)c1c2c2ccc(OC)cc2n1C	/	0	0	/	-1	0
COc1ccc(C(=O)Nc2cc(Cl)ccc2N2CCOCC2)cc1S(=O)(=O)N1CCOCC1	-6	0	0	4	-2	0
C[C@H]1CN([C@@H](C)CO)C(=O)c2cccc(NC(=O)C3CCOCC3)c2O[C@H]1CN(C)CC1CCCCC1	-8	-1	-1	5	44*	4
CCCN(C)C1CN(Cc2cn(Cc3ccc(C)cc3)nn2)S(=O)(=O)C1 (configuration not stated)	/	0	0	/	25*	0
CN1C(=O)CC(N2CCN(C(c3ccccc3)c3ccccc3)CC2)C1=O (configuration not stated)	/	/	/	-1	/	/
O=C(NCc1ccco1)C1CCCN1C(=O)Nc1ccc(Cl)cc1 (configuration not stated)	/	0	0	/	-7	/
CCCC(=O)N1CC2(CCN(C(=O)NC(C)C)CC2)c2c([nH]c3cc(OC)ccc23)[C@@H]1CO	/	0	0	/	1	0
Cc1ccc(Sc2cc(NCCCO)c([N+](=O)[O-])c3nonc23)cc1	102*	0	1	5	11	0
CCN(CC)c1nc(C#N)cc(-c2ccc(OC)cc2)n1	109*	/	/	15	/	/
O=C(O)c1ccc(N2C(=O)c3cccc(Oc4ccc(Cl)cc4)c3C2=O)cc1	/	44*	0	/	1	/
COc1ccc(OCC(O)CN2C(=O)NC(C)(C)C2=O)cc1 (configuration not stated)	121*	/	/	0	/	/
C[C@@H]1CN([C@@H](C)CO)C(=O)c2cc(NC(=O)c3ccccc3)ccc2O[C@@H](C)CCCCO[C@@H]1CN(C)Cc1ccccc1	/	0	0	3	35*	/
C[C@H](CO)N1C[C@H](C)[C@H](CN(C)Cc2ccc(Oc3ccccc3)cc2)Oc2ccc(NS(=O)(=O)c3cn(C)cn3)cc2C1=O	40	0	0	-1	-2	1
Cc1c(NC(=O)c2ccc(N(C)S(=O)(=O)c3ccccc3)cc2)c(=O)n(-c2ccccc2)n1C	6	43*	0	4	/	0
COC(=O)C[C@@H]1CC[C@H]2[C@@H](COc3ccc(NC(=O)c4ccc(C(F)(F)F)cc4)cc3C(=O)N2C)O1	-4	0	0	1	99*	0
C[C@@H]1CCCCO[C@H](CN(C)S(=O)(=O)c2cccs2)[C@@H](C)CN([C@H](C)CO)C(=O)c2cc(NC(=O)Nc3ccc(C(F)(F)F)cc3)ccc2O1	-69	0	0	6	1	0
O=C(C1CCC1)N1CC2(C1)[C@H](c1ccccc1)[C@@H](CO)N2CCC(F)(F)F	/	/	0	/	9	0
Cc1ccccc1NC(=O)/C(=C/c1cccs1)NC(=O)c1ccco1	/	0	0	/	27*	-2
COc1ccc(CN(C)C[C@@H]2Oc3ccc(NC(=O)Nc4ccc(C(F)(F)F)cc4)cc3C(=O)N([C@H](C)CO)C[C@@H]2C)cc1	-8	0	0	-6	29*	0
COc1ccc(CN(C)C[C@H]2OCCCC[C@@H](C)Oc3ccc(NS(=O)(=O)c4ccccc4)cc3C(=O)N([C@@H](C)CO)C[C@H]2C)cc1	/	0	0	-2	34*	0
CC(C)NC(=O)N(C)C[C@H]1Oc2ccc(N(C)C)cc2CC(=O)N(C)C[C@H]1C	/	/	1	/	/	/
C[C@@H]1CCCCO[C@H](CN(C)C(=O)c2ccccc2)[C@H](C)CN([C@@H](C)CO)C(=O)c2cc(NS(=O)(=O)c3ccc(F)cc3)ccc2O1	/	0	0	3	-5	0
